# Article PMC3228362 (Biochemistry, 2011)
# Where “and” joins values, the source holds several entries; their conditions need not be identical. Equal entries are not always repeated. Where two headings read alike, the source gives them in different places. Marks after values point to notes of the source that are not given here.
# Columns and labels:
# T4 exo^- DNA polymerase [1] = assay: Nucleotide incorporation opposite template 2AP; type: biochemical, bacteriophage T4; conditions: for kpol / Kdincorp: long A+T-rich DNA 1, from data of ref 13
# [2] = molecular target: T1, RB69 exo^- DNA polymerase (D222A/D327A, wild type) (Escherichia phage RB69, UniProt Q38087, D222A/D327A); type: biochemical, bacteriophage RB69; conditions: opposite template 2AP; for Kd: read-out: Kdincorp, app
# In short: (§1)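 Single-turnover rapid chemical quench at 22 °C in 66 mM Tris-HCl pH 7.5. Final concentrations were 100 nM 5′-32P-labeled DNA, 1 μM polymerase, 10 mM MgCl2 and varying dNTP. Reactions were quenched with 0.5 M EDTA. Products were resolved on 20% acrylamide/8 M urea gels and quantified by phosphorimaging. Data were fit to a single exponential.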
# [3] = molecular target: T2, RB69 Y567A exo^- DNA polymerase (Escherichia phage RB69, UniProt Q38087, D222A/D327A/Y567A); type: biochemical, bacteriophage RB69
# In short: as §1
# T4 exo^- DNA polymerase [4] = conditions: opposite template 2AP, long A+T-rich DNA 1, cited from earlier work
# T4 exo^- DNA polymerase [5] = assay: Nucleotide binding opposite template 2AP; set-up: species or system bacteriophage T4; conditions: for Kd: opposite template 2AP
# [6] = molecular target: T1, RB69 exo^- DNA polymerase (D222A/D327A, wild type); assay: Nucleotide binding opposite template 2AP; set-up: species or system bacteriophage RB69; conditions: for Kd: read-out: Kdbind, opposite template 2AP
# In short: (§2)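 Chain-terminated (dideoxy) 2AP-labeled primer-template DNA at 200 nM with a 2 to 2.5-fold excess of polymerase, in 25 mM HEPES pH 7.6, 50 mM NaCl, 1 mM DTT and 10 mM MgCl2. Nucleotide was added incrementally. Excitation was at 315 nm and emission was scanned from 330 to 450 nm with 2 nm band-pass, at 20 °C. Kd was taken from the fluorescence quench curves.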
# [7] = molecular target: T2, RB69 Y567A exo^- DNA polymerase; assay: Nucleotide binding opposite template 2AP; set-up: species or system bacteriophage RB69; conditions: for Kd: opposite template 2AP
# In short: as §2
# T4 exo^- DNA polymerase [8] = conditions: cited from earlier work
# DNA polymerase α = conditions: cited from earlier work
# [9] = A+T- and G+C-rich DNAs (Table 1)
# [10] = opposite template 2AP, long A+T-rich DNA 1
# [11] = opposite template 2AP, long G+C-rich DNA 2
# [12] = opposite template 2AP, short A+T-rich DNA 3
# [13] = opposite template 2AP, short G+C-rich DNA 4
# [14] = read-out: Kdincorp, app, opposite template 2AP, long A+T-rich DNA 1
# [15] = read-out: Kdincorp, app, opposite template 2AP, short A+T-rich DNA 3
# [16] = read-out: Kdincorp, app, opposite template 2AP, short G+C-rich DNA 4
# [17] = read-out: Kdbind, long A+T-rich DNA 1
# [18] = read-out: Kdbind, long G+C-rich DNA 2
# [19] = read-out: Kd (Table 3), DNA 1, conditions as Table 1
# T2 sequence (Q38087 whole entry D222A/D327A/Y567A): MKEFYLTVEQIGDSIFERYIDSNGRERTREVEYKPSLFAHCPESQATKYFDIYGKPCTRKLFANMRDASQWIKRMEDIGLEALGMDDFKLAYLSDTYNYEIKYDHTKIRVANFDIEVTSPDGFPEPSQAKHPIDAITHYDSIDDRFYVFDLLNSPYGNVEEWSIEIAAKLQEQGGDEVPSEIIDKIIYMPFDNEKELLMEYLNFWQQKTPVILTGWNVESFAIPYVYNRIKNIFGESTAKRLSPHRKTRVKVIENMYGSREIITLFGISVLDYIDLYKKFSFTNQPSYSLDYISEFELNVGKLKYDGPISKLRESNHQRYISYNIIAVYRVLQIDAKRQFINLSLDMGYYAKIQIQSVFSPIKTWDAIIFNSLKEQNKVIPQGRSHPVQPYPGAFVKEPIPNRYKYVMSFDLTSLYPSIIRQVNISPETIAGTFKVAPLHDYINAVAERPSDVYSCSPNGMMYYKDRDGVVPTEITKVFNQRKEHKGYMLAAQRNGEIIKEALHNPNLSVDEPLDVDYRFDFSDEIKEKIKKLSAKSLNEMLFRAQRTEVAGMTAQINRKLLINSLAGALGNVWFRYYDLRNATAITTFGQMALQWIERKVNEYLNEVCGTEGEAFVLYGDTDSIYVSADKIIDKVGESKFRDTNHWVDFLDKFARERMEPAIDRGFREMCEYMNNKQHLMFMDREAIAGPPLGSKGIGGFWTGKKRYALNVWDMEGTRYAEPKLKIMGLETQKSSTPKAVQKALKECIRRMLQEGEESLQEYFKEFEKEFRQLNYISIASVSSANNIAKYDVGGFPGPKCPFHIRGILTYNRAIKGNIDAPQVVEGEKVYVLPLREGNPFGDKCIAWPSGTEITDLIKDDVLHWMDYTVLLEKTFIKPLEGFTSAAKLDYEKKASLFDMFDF
# T1 sequence (Q38087 whole entry D222A/D327A): as the sequence (Q38087 whole entry D222A/D327A/Y567A) above, with A567Y counted along it
smiles,measurement,setting,value
Nc1ccn([C@H]2C[C@H](O)[C@@H](COP(=O)(O)O)O2)c(=O)n1 [dCMP],kpol / Kdincorp,T4 exo^- DNA polymerase [1],<0.0008 µM⁻¹ s⁻¹
same,kpol (overall nucleotide incorporation rate),[2]; short A+T-rich DNA 3,slow ^c
same,kpol / Kdincorp,[2]; short A+T-rich DNA 3,<1000 to 3000 M⁻¹ s⁻¹
same,kpol (overall nucleotide incorporation rate),[2]; short G+C-rich DNA 4,slow ^c
same,kpol / Kdincorp,[2]; short G+C-rich DNA 4,<1000 to 3000 M⁻¹ s⁻¹
same,kpol,[3]; [9],~ 6 s^−1
same,"kpol, fold lower than for incorporation of dTMP",[3]; [9],> 30 fold
same,kpol/Kd incorporation ratio (efficiency of misincorporation),[3]; longer and shorter A+T-rich DNA substrates,30000 to 40000 M⁻¹ s⁻¹
same,kpol/Kd incorporation ratio (efficiency of misincorporation),[3]; longer and shorter G+C-rich DNA substrates,3000 to 7000 M⁻¹ s⁻¹
same,kpol (overall nucleotide incorporation rate),[3]; [10],6.4 ± 0.6 s⁻¹
same,kpol / Kdincorp,[3]; [10],40000 M⁻¹ s⁻¹
same,kpol (overall nucleotide incorporation rate),[3]; [11],~6 s⁻¹
same,kpol / Kdincorp,[3]; [11],~3000 M⁻¹ s⁻¹
same,kpol (overall nucleotide incorporation rate),[3]; [12],9.3 ± 0.7 s⁻¹
same,kpol / Kdincorp,[3]; [12],30000 M⁻¹ s⁻¹
same,kpol / Kdincorp,[3]; [13],7000 M⁻¹ s⁻¹
same,Kd,"[3]; read-out: Kd,app for incorporation, shorter A+T- and G+C-rich DNAs (Table 2)",300 to 360 µM
same,Kd,[3]; [14],~170 µM and 170 µM
same,Kd,[3]; [15],298 ± 65 µM
same,Kd,[3]; [16],361 ± 52 µM
same,kpol (overall nucleotide incorporation rate),T4 exo^- DNA polymerase [4],2.3 ± 0.1 s^−1 ^a
Nc1ccn([C@H]2C[C@H](O)[C@@H](COP(=O)(O)OP(=O)(O)OP(=O)(O)O)O2)c(=O)n1 [dCTP],"discrimination against binding compared to dTTP, factor",T4 exo^- DNA polymerase [5]; 30 μM compared to 3 mM,≥ 100
same,"discrimination against binding compared to dTTP, factor",[6]; 30 μM compared to 3 mM,≥ 100
same,"Kd for binding, fold higher than Kd for dTTP binding",[7]; A+T-rich DNA substrate (DNA 1),< 3 fold
same,"Kd for binding, fold higher than Kd for dTTP binding",[7]; G+C-rich DNA (DNA 2),> 20 fold
same,Kd,[7]; [17],24.8 ± 2.1 µM
same,Kd,[7]; [18],~317 µM and 317 µM
same,Kd,"[7]; read-out: Kdbind, short A+T-rich DNA 3",~53 µM and 53 µM
same,Kd,"[7]; read-out: Kdbind, short G+C-rich DNA 4",~373 µM and 373 µM
same,inhibition of dTTP binding,T4 exo^- DNA polymerase [8],not an inhibitor of dTTP binding
same,Kd,T4 exo^- DNA polymerase [8]; read-out: Kd for binding opposite template 2AP,≥ 3000 µM
"Cc1cc(C2CC(O)C(COP(=O)(O)OP(=O)(O)OP(=O)(O)O)O2)c(F)cc1F (centres unmarked) [dFTP, difluorotoluene deoxynucleoside triphosphate]",quench of 2AP fluorescence,"T4 exo^- DNA polymerase [8]; at concentrations <150 μM, T4 DNA pol binary complexes",does not quench 2AP fluorescence
same,Ki,"T4 exo^- DNA polymerase [8]; read-out: Ki (competitive inhibitor of dTTP-Mg^2+-induced quenching), T4 DNA pol binary complexes",~68 µM
Cc1cn([C@H]2C[C@H](O)[C@@H](COP(=O)(O)O)O2)c(=O)[nH]c1=O [dTMP],dTMP/dCMP (ratio of kpol / Kdincorp),T4 exo^- DNA polymerase [1]; long A+T-rich DNA 1,>560
same,kpol / Kdincorp,T4 exo^- DNA polymerase [1],0.45 ^f μM^−1 s^−1
same,dTMP/dCMP (ratio of kpol / Kdincorp),[2]; short A+T-rich DNA 3,>1000
same,kpol (overall nucleotide incorporation rate),[2]; short A+T-rich DNA 3,379 ± 28 s⁻¹
same,kpol / Kdincorp,[2]; short A+T-rich DNA 3,3.3e+06 M⁻¹ s⁻¹
same,dTMP/dCMP (ratio of kpol / Kdincorp),[2]; short G+C-rich DNA 4,>1000
same,kpol (overall nucleotide incorporation rate),[2]; short G+C-rich DNA 4,201 ± 16 s⁻¹
same,kpol / Kdincorp,[2]; short G+C-rich DNA 4,1e+06 M⁻¹ s⁻¹
same,Kd,[2]; short A+T-rich DNA 3,114 ± 26 µM
same,Kd,[2]; short G+C-rich DNA 4,200 ± 45 µM
same,kpol,[3]; [9],~ 200 s^−1
same,preference for dTMP over dCMP incorporation,[3]; longer DNA substrates (Table 1),~ 300 fold and > 300 fold
same,dTMP/dCMP (ratio of kpol / Kdincorp),[3]; [10],375
same,kpol (overall nucleotide incorporation rate),[3]; [10],240 ± 11 s⁻¹
same,kpol / Kdincorp,[3]; [10],1.5e+07 M⁻¹ s⁻¹
same,dTMP/dCMP (ratio of kpol / Kdincorp),[3]; [11],333
same,kpol (overall nucleotide incorporation rate),[3]; [11],190 ± 11 s⁻¹
same,kpol / Kdincorp,[3]; [11],1e+06 M⁻¹ s⁻¹
same,dTMP/dCMP (ratio of kpol / Kdincorp),[3]; [12],143
same,kpol (overall nucleotide incorporation rate),[3]; [12],289 ± 9 s⁻¹
same,kpol / Kdincorp,[3]; [12],4.3e+06 M⁻¹ s⁻¹
same,dTMP/dCMP (ratio of kpol / Kdincorp),[3]; [13],129
same,kpol (overall nucleotide incorporation rate),[3]; [13],233 ± 27 s⁻¹
same,kpol / Kdincorp,[3]; [13],900000 M⁻¹ s⁻¹
same,Kd,[3]; [14],~16 µM and 16 µM
same,Kd,"[3]; read-out: Kdincorp, app, opposite template 2AP, long G+C-rich DNA 2",180 ± 75 µM
same,Kd,[3]; [15],67.3 ± 8 µM
same,Kd,[3]; [16],263 ± 78 µM
same,preference for dTMP over dCMP incorporation,[3]; shorter DNAs (Table 2),~ 100 fold and > 100 fold
same,kpol (overall nucleotide incorporation rate),T4 exo^- DNA polymerase [4],165 ± 3 s^−1 ^a
same,Kd,"T4 exo^- DNA polymerase [4]; read-out: Kdincorp, app",367 ± 36 µM
same,incorporation opposite template 2AP favored over incorporation of dCMP,DNA polymerase α,20- to 25 fold
Cc1cn([C@H]2C[C@H](O)[C@@H](COP(=O)(O)OP(=O)(O)OP(=O)(O)O)O2)c(=O)[nH]c1=O [dTTP],kpol (rate of nucleotide binding),T4 exo^- DNA polymerase [5]; long G+C-rich DNA 2,rapid
same,Kd,T4 exo^- DNA polymerase [5]; [18],28.7 ± 0.6 µM
same,Kd,[6]; long A+T-rich DNA 1,31.1 ± 0.9 µM
same,Kd,[6]; long G+C-rich DNA 2,30 ± 0.4 µM
same,Kd,[7]; [17],9.2 ± 0.8 µM
same,Kd,[7]; [18],15.1 ± 1.4 µM
same,kpol (rate of nucleotide binding),"T4 exo^- DNA polymerase [8]; long A+T-rich DNA 1, rapid = within dead time of stopped flow instrument",rapid ^a
same,Kd,"T4 exo^- DNA polymerase [8]; read-out: Kdbind, opposite template 2AP, long A+T-rich DNA 1",~35 µM and 35 µM
O=c1ccn([C@H]2C[C@H](O)[C@@H](COP(=O)(O)OP(=O)(O)OP(=O)(O)O)O2)c(=O)[nH]1 [dUTP],Kd,T4 exo^- DNA polymerase [5]; [19],74.1 ± 2 µM
same,Kd,[7]; [19],21 ± 1 µM
O=c1ccn([C@@H]2O[C@H](COP(=O)(O)OP(=O)(O)OP(=O)(O)O)[C@@H](O)[C@H]2O)c(=O)[nH]1 [rUTP],Kd,T4 exo^- DNA polymerase [5]; [19],> 3000 µM
same,Kd,[7]; [19],522 ± 55 µM
